Bioassay records (PubChem)
The sample as a whole holds a higher share of hits than the screen did.
Avidin bead fluor – compound fluoresces at 488/530 nm on avidin beads; compound fluorescence 488/530 nm, flow cytometry; hits give high values; hit rate 0.38% among 220,000; fluorescence (KMESF) at 10 µM; AID 1775; in the data active means fluorescence above about 47
ABCB1 block – inhibitors of human ABCB1 transporter, ABCG2 counter-screen | P08183 | CCRF-Adr cells, JC-1 efflux, flow cytometry | inhibition, % at 6.6 µM | hit rate 0.067% among 190,000 | AID 1326; in the data active means inhibition above about 40%;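 further: 0% = vehicle and 100% = reference inhibitor; higher value means more JC-1 retained so stronger ABCB1 efflux block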
GSH fluor – GSH bead compound fluorescence profile; GSH beads flow cytometry, compound fluorescence 488/530 nm; hits give high values; fluorescence (KMESF) at 10 µM; hit rate 0.25% among 190,000; AID 1776; in the data active means fluorescence above about 89;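 further: glutathione beads carrying GST-tagged Bcl family fusion proteins plus one bare bead set; values are compound well signal with DMSO vehicle wells as background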
PKD1 inh – blocks activity of human protein kinase D1; PKD1 kinase fluorescence polarization assay; inhibition, % (concentration not given with the values); hit rate 0.056% among 200,000; AID 797
ABCG2 block – inhibitors of human ABCG2 transporter, ABCB1 counter-screen. inhibition, % at 6.6 µM. Q9UNQ0. hit rate 0.1% among 190,000. IgMXP3 cells, JC-1 efflux, flow cytometry. AID 1325;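 active means inhibition above 80%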;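 further: 0% = DMSO and 100% = nicardipine control wells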
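System: two drug-resistant human cell lines, ABCG2 and ABCB1; controls: nicardipine high and DMSO low controls; times: 10 min exposure at 25 °C with rotation, no wash; detection: flow cytometry of retained JC-1 fluorescence; read-out basis: percent efflux inhibition, scaled nicardipine 100% to DMSO 0%; doses: one concentration, 6.6 µM final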
L major viab – Leishmania major promastigote growth inhibition; Leishmania major promastigotes, resazurin fluorescence viability; inhibition, % at 10 µM; hit rate 9% among 200,000; AID 1063;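 further: promastigotes grown with compound for 44 hours at 28 °C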
Starred values were filed as active, the others as inactive; nt = no result shown. Unless noted, no stated cut-off is given here; in the data, active means inhibition above about 50%; inactive means the rest.

SMILES	Avidin bead fluor	ABCB1 block	GSH fluor	PKD1 inh	ABCG2 block	L major viab
CN(C)CCNc1ncnc2c1sc1nc(N3CCOCC3)c3c(c12)CC(C)(C)SC3	25	2	14	4	7	101*
O=c1c2c3c(sc2nc2n1CCCCC2)CCC3	34	1	24	-4	7	55*
CN(C(=O)COC(=O)CNC(=O)c1sc2ccccc2c1Cl)c1ccccc1	11	0	6	-1	2	39
O=C(CCl)N(c1ccc(Cl)cc1)c1c[nH]c2ccccc12	42	1	20	3	7	100*
CC(C)COc1ccc(C(=O)OCCN2CCOCC2)cc1	17	0	30	-7	3	-1
O=C(Nc1nc2ccccc2n1CCOc1ccc(Cl)cc1)c1ccco1	6	2	25	-6	11	90*
Cc1ccc(CNC(=O)/C=C/c2ccc(S(=O)(=O)NCc3ccco3)cc2)cc1	13	0	11	-8	0	78*
CCOc1c(OC)ccc2c3c(c(=O)oc12)CCCC3	12	1	25	4	6	4
O=C(Nc1ccccc1)C1=C[C@H](C2CCCCC2)C[C@H](OCc2ccc(CO)cc2)O1	5	4	20	5	6	38
COCCn1c(-c2ccc(Cl)cc2)cnc1SCC(=O)NCCc1ccc(OC)c(OC)c1	13	5	10	3	28	70*
O=C(O)CC/C(=N\NC(=O)c1ccccc1Br)c1ccccc1	3	0	10	8	0	-9
CCN1CCc2c(OCC(=O)Nc3ccc4c(c3)OCCO4)cccc2C1=O	12	2	16	0	25	25
O=C1CCN(Cc2nc(-c3ccc(Cl)cc3)no2)CCN1	1	-1	15	-5	5	-1
Cc1ccc(Cl)cc1NC(=O)COC(=O)c1ccc(COc2ccc3c(C)cc(=O)oc3c2)cc1	15	1	4	-2	9	55*
CCOc1cc(C2NC(=O)NC(c3ccccc3)=C2C(=O)c2ccccc2)c(Br)cc1OCC(=O)O (centres undefined)	10	0	20	-7	-1	-7
NNC(=O)C(Cc1ccccc1)NC(=O)OCc1ccccc1 (centres undefined)	7	1	19	0	4	-7
Cc1ccccc1-n1c(SCC(=O)NC(N)=O)nc2sc(-c3ccccc3)cc2c1=O	8	1	4	10	6	61*
O=C(N/N=C/c1ccc(Cl)cc1)c1cc(-c2cccnc2)nc2ccccc12	11	1	8	0	13	98*
CCN(CC)C(=O)c1sc(NC(=O)Cc2ccc(OC)cc2)c(C#N)c1C	7	1	15	-10	3	85*
Cc1cc(N2CCN(C)CC2)nc2ccc(NC(=O)c3ccc4c(c3)OCO4)cc12	12	0	12	-2	1	100*
O=C(Nc1ccccc1)N1CCN(c2cccc(C(F)(F)F)c2)CC1	5	nt	16	1	nt	90*
O=C(N/N=C1\CCCc2ccccc21)C(O)c1ccccc1 (centres undefined)	6	0	6	-6	2	-4
C=CCOC(=O)c1cc(-c2ccc(/C=C3\C(=O)NC(=O)C(C#N)=C3C)o2)ccc1Cl	5	0	260*	4	-1	86*
Cc1ccc(SCC(=O)O/N=C(\N)c2ccc([N+](=O)[O-])cc2)cc1	9	0	10	-4	1	-3
CCC(C)c1ccc(NC(=S)NN2CCOCC2)cc1 (centres undefined)	13	0	19	-8	-1	2
O=C(Oc1ccc(Br)cc1)c1n[nH]c(=O)c2ccccc12	12	0	17	-1	0	1
O=C(C[n+]1cc(-c2ccc(F)cc2)n2c1CCC2)Nc1nc(-c2ccccc2)cs1	14	1	5	-2	1	81*
Cc1nn(C)cc1S(=O)(=O)N1CCCC(C(=O)O)C1 (centres undefined)	9	0	11	2	0	-7
CCOc1ccc(-n2cc(C(=O)Nc3ccc(Cl)cn3)c3cc(OC)c(OC)cc3c2=O)cc1	29	2	25	6	11	-7
